# From paper PMC10470302 (iScience, 2023)
# Columns and labels:
# CHERP (SCAF6) = CHERP (SCAF6) (UniProt Q8IWX8); experiment: GST-CTD pull-down, label-free LC-MS/MS; conditions: reference: GST-CTD, buffer with no kinase; sites S2
# [1] = system: CHERP recruitment to the genome, HEK293 cells; experiment: ChIP-seq of CHERP; assay type: cell-based, human; conditions: 2μM flavopiridol, HA-CHERP in HEK293 cells, HA antibody ChIP-seq
# [2] = system: Ser2/Thr4 phosphorylation on RNA polymerase II, HEK293 cells; experiment: Western blot of Pol II phosphorylation after flavopiridol; assay type: cell-based, human; conditions: time course (Figure S10A)
# [3] = system: pSer2 Pol II and CHERP in HEK293 cells; experiment: Immunofluorescence colocalization of CHERP and pSer2 Pol II; assay type: cell-based, human; conditions: transfected HEK293 cells, confocal, no flavopiridol, N = 7
# How it was run: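 HEK293 cells were transfected (Fugene, 1:3 plasmid:reagent) with HA-CHERP or HA-CHERPΔCID, fixed 15 min in 1% formaldehyde at room temperature, and permeabilized with 0.2% Triton X-100. They were blocked 30 min in 2% BSA, then given primary antibody and Alexa Fluor 488/568 secondary, 1 h each at room temperature. Pearson coefficients were computed with threshold, from 7 cells across at least two biological replicates.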
# [4] = system: Pol II (RPB1, pSer2, pThr4), HEK293 cells; experiment: Co-immunoprecipitation with Pol II; assay type: cell-based, human; conditions: HEK293 extracts, western blot, at least three independent replicates
# How it was run: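 Protein G beads were loaded overnight at 4°C with 3 µg antibody or control IgG. 250 µg protein was bound for 2 h, washed three times, eluted by boiling 5 min in 2× SDS buffer, then immunoblotted.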
molecule,measurement,setting,value
"yeast CTD (GST-yCTD 26x) CTD, 26 heptad repeats GST-CTD treated with DYRK1A",fold change,CHERP (SCAF6),2.9
CN1CC[C@H](c2c(O)cc(O)c3c(=O)cc(-c4ccccc4Cl)oc23)[C@H](O)C1 [flavopiridol],CHERP recruitment to the genome with flavopiridol,[1],great reduction of CHERP recruitment to the genome
same,Ser2/Thr4 phosphorylation on RNA polymerase II,[2],caused Ser2/Thr4 phosphorylation to be reduced
CHERP: calcium homeostasis endoplasmic reticulum protein; endogenous or HA-tagged full-length (protein) MEMPLPPDDQELRNVIDKLAQFVARNGPEFEKMTMEKQKDNPKFSFLFGGEFYSYYKCKLALEQQQLICKQQTPELEPAATMPPLPQPPLAPAAPIPPAQGAPSMDELIQQSQWNLQQQEQHLLALRQEQVTAAVAHAVEQQMQKLLEETQLDMNEFDNLLQPIIDTCTKDAISAGKNWMFSNAKSPPHCELMAGHLRNRITADGAHFELRLHLIYLINDVLHHCQRKQARELLAALQKVVVPIYCTSFLAVEEDKQQKIARLLQLWEKNGYFDDSIIQQLQSPALGLGQYQATLINEYSSVVQPVQLAFQQQIQTLKTQHEEFVTSLAQQQQQQQQQQQQLQMPQMEAEVKATPPPPAPPPAPAPAPAIPPTTQPDDSKPPIQMPGSSEYEAPGGVQDPAAAGPRGPGPHDQIPPNKPPWFDQPHPVAPWGQQQPPEQPPYPHHQGGPPHCPPWNNSHEGMWGEQRGDPGWNGQRDAPWNNQPDAAWNSQFEGPWNSQHEQPPWGGGQREPPFRMQRPPHFRGPFPPHQQHPQFNQPPHPHNFNRFPPRFMQDDFPPRHPFERPPYPHRFDYPQGDFPAEMGPPHHHPGHRMPHPGINEHPPWAGPQHPDFGPPPHGFNGQPPHMRRQGPPHINHDDPSLVPNVPYFDLPAGLMAPLVKLEDHEYKPLDPKDIRLPPPMPPSERLLAAVEAFYSPPSHDRPRNSEGWEQNGLYEFFRAKMRARRRKGQEKRNSGPSRSRSRSKSRGRSSSRSNSRSSKSSGSYSRSRSRSCSRSYSRSRSRSRSRSRSSRSRSRSQSRSRSKSYSPGRRRRSRSRSPTPPSSAGLGSNSAPPIPDSRLGEENKGHQMLVKMGWSGSGGLGAKEQGIQDPIKGGDVRDKWDQYKGVGVALDDPYENYRRNKSYSFIARMKARDECK,"colocalization correlation value (Pearson), CHERP vs pSer2 Pol II",[3],0.77
same,co-immunoprecipitation with Pol II or its phosphorylation forms,[4],interacted with total Pol II
